# L major viab: Leishmania major promastigote growth inhibition. Leishmania major promastigotes, resazurin fluorescence viability. inhibition, % at 10 µM. hit rate 9% among 200,000. AID 1063; in the data active means inhibition above about 50%;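 further: promastigotes grown with compound for 44 hours at 28 °C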
# Mdm2 MdmX PPI: disrupts the human Mdm2-MdmX interaction; inhibition, % at 8 µM; AID 485346; hit rate 3% among 330,000; O15151+Q00987; SaOS-2 split-luciferase Mdm2/MdmX complementation, luminescence;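 active means inhibition of at least 50% at 8 µM in the primary screen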
# Target sequence (O15151 whole entry, looked up): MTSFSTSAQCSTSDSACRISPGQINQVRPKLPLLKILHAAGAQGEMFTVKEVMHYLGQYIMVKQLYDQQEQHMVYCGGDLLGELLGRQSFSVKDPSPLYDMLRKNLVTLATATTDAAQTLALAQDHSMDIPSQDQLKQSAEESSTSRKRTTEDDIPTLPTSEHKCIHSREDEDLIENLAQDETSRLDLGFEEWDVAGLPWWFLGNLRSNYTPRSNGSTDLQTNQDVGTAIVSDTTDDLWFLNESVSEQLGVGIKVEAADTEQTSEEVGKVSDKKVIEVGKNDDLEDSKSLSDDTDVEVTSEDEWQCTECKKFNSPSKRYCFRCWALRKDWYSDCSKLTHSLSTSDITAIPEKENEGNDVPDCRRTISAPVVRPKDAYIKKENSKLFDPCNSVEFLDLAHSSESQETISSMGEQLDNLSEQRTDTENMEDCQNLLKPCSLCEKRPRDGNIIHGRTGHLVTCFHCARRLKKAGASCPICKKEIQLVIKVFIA
# Target sequence (Q00987 whole entry, looked up): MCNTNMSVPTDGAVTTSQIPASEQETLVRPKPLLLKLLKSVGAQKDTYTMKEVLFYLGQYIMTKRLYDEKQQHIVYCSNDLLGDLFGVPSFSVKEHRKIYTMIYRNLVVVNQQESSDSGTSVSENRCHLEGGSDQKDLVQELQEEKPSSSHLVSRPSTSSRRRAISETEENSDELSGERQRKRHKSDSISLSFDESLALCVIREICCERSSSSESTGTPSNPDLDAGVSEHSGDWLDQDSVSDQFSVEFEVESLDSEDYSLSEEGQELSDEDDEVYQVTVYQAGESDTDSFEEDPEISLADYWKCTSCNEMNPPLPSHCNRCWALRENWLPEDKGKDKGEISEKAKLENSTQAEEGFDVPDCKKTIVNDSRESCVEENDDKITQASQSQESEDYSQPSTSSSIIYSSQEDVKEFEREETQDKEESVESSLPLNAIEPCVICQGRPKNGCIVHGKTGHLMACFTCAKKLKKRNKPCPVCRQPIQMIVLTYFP
# CSC inhib: cancer stem cell inhibition; hit rate 1.1% among 300,000; cancer stem cell-like cells viability, luminescence; inhibition, % at 7.5 µM; in the data active means inhibition above about 75%; tested in HMLE shEcad cells
# Beta cell apopt: beta cell apoptosis inhibition. hit rate 0.8% among 300,000. INS-1E cytokine-induced death, ATP luminescence, 48 h; percent of positive-control rescue, neutral wells zero. protection from apoptosis, % (no concentration beside the values);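 active means Every replicate reaches about 75%, or at least half do and their mean reaches it too, limit read from the data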;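 further: 0% = cytokine-treated negative control wells and 100% = positive control rescue; higher means more ATP so stronger rescue from cytokine killing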
# SKKanGAS inh: SKKanGAS growth inhibition; S. pyogenes SKKanGAS, kanamycin growth, BacTiter-Glo, 6 h; inhibition, % at 7.5 µM; hit rate 1.3% among 300,000; AID 1662;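 active means mean replicate score, as percent of positive control median, at least 50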;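 further: strain carries kanamycin resistance gene driven by streptokinase promoter and grows in 40 µg/ml kanamycin; loss of luminescence reflects streptokinase promoter inhibition or plain growth inhibition; 0% = median of DMSO wells and 100% = positive control at its reference dose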
# T cruzi repl: blocks replication of Trypanosoma cruzi | T. cruzi beta-gal in NIH3T3, luminescence, 90 h | inhibition, % (test concentration not listed) | hit rate 1.4% among 300,000 | AID 1885;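 active means mean inhibition across valid replicates above about 55%, limit read from the data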;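 further: signal also drops with host cell toxicity which is not excluded here; 0% = plate median of DMSO wells and 100% = zero luminescence signal; higher percent means less beta-gal luminescence so fewer parasites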
#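 Assay system: NIH/3T3 fibroblasts plus reporter T. cruzi. Amount: NIH/3T3 cells, 5,000 per well. Buffer or medium: DMEM, 2% fetal bovine serum. Doses: compound pinned at 50 nL/well, DMSO. Schedule: ≥90 h infection period, 3 h prior cell attachment. Signal: luminescent β-galactosidase signal after 60 min lysis. Read-out: parasite load inhibition, %.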
# Mdm2 MdmX conf: human Mdm2/MdmX binding inhibition, confirmed. shares compounds with Mdm2 MdmX PPI. luminescent assay. inhibition, % at 8 µM. hit rate 55% among 10,000; in the data active means inhibition above about 40%
# Full FLuc ctr: inhibits full-length luciferase, flagging false Mdm2/MdmX hits. shares compounds with Mdm2 MdmX PPI. SaOS-2 full-length luciferase counterscreen, luminescence. inhibition, % at 8 µM. hit rate 77% among 6,200;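 active means mean inhibition at 8 µM reaching about 37%, which flags the compound as non-specific, limit read from the data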;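 further: p53-null SaOS-2 cells with luciferase driven by a doxycycline-inducible promoter; compound on cells about two nights before reading with doxycycline added after day one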
# * = called active by the depositor; / = not tested or not shown. The list is not random: actives were taken first. Their share in the collection is about 9.4%.
SMILES,L major viab,Mdm2 MdmX PPI,CSC inhib,Beta cell apopt,SKKanGAS inh,T cruzi repl,Mdm2 MdmX conf,others
COc1ccc(N2CCN(C(=O)CCS(=O)(=O)c3ccc4c(c3)NC(=O)CO4)CC2)cc1,/,1,2,1,0,5,/,
Cc1nn(CC(=O)NCCCN2CCC(N3CCCCC3)CC2)c(=O)c2cc(-c3ccccc3)nn12,/,95*,-6,7,-1,35,53*,Full FLuc ctr=56*
Nc1nc(N)c2cc(Sc3ccc4ccccc4c3)ccc2n1,/,100*,119*,109*,109*,58*,62*,Full FLuc ctr=38*
CCOc1ccc(-c2[nH]ncc2-c2ccc(OC)c(OC)c2)c(O)c1,-10,45,61,24,/,/,/,
COc1ccc(CNC(=O)Cn2ncn3c(cc4ccccc43)c2=O)cc1,/,67*,-6,-4,-3,-6,11,
Cc1cn2c(=O)c(C(=O)N3CCN(c4ccccc4Cl)CC3)cnc2s1,/,19,-5,1,-4,3,/,
CC(C)(C)CC(=O)Nc1ccc(S(=O)(=O)NC2=NCCCCC2)cc1,/,0,4,-2,/,/,/,
O=C(NCC1CCCN(C(=O)CN2CCCCC2)C1)c1ccccc1Cl (stereo not given),/,-11,-20,-2,-4,8,/,
CC1=Nc2cc(C(=O)NCCCN3CCOCC3)ccc2Sc2c(C)ccc(C)c21,/,66*,47,-9,4,20,11,
CC(=O)c1ccc(NC(=S)N2c3ccccc3CC2C)cc1 (stereo not given),6,11,-12,-3,4,2,/,
O=C(CCOc1ccccc1)Nc1ccnn1C1CCN(Cc2ccccc2)CC1,/,-13,5,3,-4,11,/,
COc1ccc(C(=O)NCCc2c[nH]c3ccccc23)cc1,/,-103,-1,6,-3,-14,/,
COc1ccc(OCC(=O)Nc2ccccc2N2CCCCC2)cc1,/,61*,61,9,6,26,76*,Full FLuc ctr=59*
CCCN1C2CCCC1CC(NC(=S)Nc1cccc(C)c1)C2 (stereo not given),36,21,-2,0,-2,-14,/,
COc1ccccc1CN(Cc1nc2ccccc2c(=O)[nH]1)S(=O)(=O)c1ccc2ccccc2c1,90*,72*,37,8,6,36,14,
O=C(CCC1CCCN(C(=O)c2cc3ccccc3o2)C1)NCc1ccc(F)c(F)c1 (stereo not given),/,/,-3,0,-5,-7,/,
Cc1ccc(S(=O)(=O)NCCNC(=O)c2ccccc2)cc1,-5,1,-4,-4,-6,3,/,
O=C(c1ccc(Cl)c(Cl)c1)N1CCC(=O)N(C(COCc2cccc(Cl)c2)Cc2ccccc2)CC1 (stereo not given),6,54*,45,14,33,46,24,
COc1ccc(OC)c(Nc2nc(-c3cccc([N+](=O)[O-])c3)nc3ccccc23)c1,3,60*,8,-9,-19,28,-5,
COc1ccc(CN2CCN(CC3CC3)CC2CCO)c(C)c1C (stereo not given),/,-5,35,-5,4,-13,/,
COc1ccc2cc3c(N)nn(C(=O)c4ccc(Cl)c([N+](=O)[O-])c4)c3nc2c1,39,83*,-5,-17,-2,-9,88*,Full FLuc ctr=57*
O=C1/C(=C\c2ccccc2)SC(=S)N1CCC(=O)N1CCCCC1CCO (stereo not given),/,72*,-7,-48,3,-3,3,
Cc1snnc1C(=O)NC(=S)Nc1ccccc1,/,-5,-8,-9,-6,-3,/,
CN(C)C(=O)CCc1ccc2c3c([nH]c2c1)[C@]1(CCC2CCCC2)[C@@H](C(=O)N2CCOCC2)C[C@H](CC(=O)NCC24CC5CC(CC(C5)C2)C4)C(=O)N1CC3,/,70*,/,/,/,/,63*,Full FLuc ctr=44*
COc1ccc(S(=O)(=O)N2CCCCC2)cc1NC(=O)c1[nH]c(C)c(C(C)=O)c1C,/,82*,/,/,/,/,59*,Full FLuc ctr=43*
Cc1ccc(C)c(CN2CCC(CNC(=O)Nc3ccc(F)c(Cl)c3)CC2)c1,/,69*,18,14,2,47,33,Full FLuc ctr=56*

# From PubChem
